Screens: PubChem BioAssay, several laboratories
In the library only some 3.9% were active in any assay of this set; here they are far more common.
Jurkat NFkB inh: inhibitors of induced NF-kB luciferase reporter, primary screen, TCR NF-kB activation inhibitor project, cell-based, luminescence, uHTS; Jurkat, PMA/ionomycin-induced NF-kB luciferase reporter; AID 435003, 2010; inhibition, % at 4 µM; 330,000 tested, 0.53% active; in the data active means inhibition above about 50%
Gli-Sufu block: Gli-Sufu pathway antagonists, primary screen, luciferase luminescence, Sufu-KO-LIGHT cells, uHTS. Sufu-KO-LIGHT fibroblasts, Gli luciferase reporter luminescence. 340,000 tested, 0.74% active. inhibition, % at 5 µM;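 active means inhibition above about 55%, limit read from the data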;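 further: 0% = DMSO-treated cells and 100% = wells with medium but no cells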
CHOP UPR activ: activators of apoptotic CHOP UPR arm, primary screen, cell-based, CHO-CHOP luciferase reporter, luminescence, uHTS. UPR activation; percent of tunicamycin response over DMSO baseline. AID 449763, 2010. activation, % at 10 µM. 330,000 tested, 0.34% active;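 active means at 10 µM dose, activation of 40% or more, normalized to positive control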;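 further: 100% = tunicamycin at 10 µg/mL and 0% = DMSO alone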
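System: CHO-CHOP luciferase reporter cell line | Buffer or medium: F12 medium containing 10% fetal bovine serum | Doses: One dose, 10 µM in 0.5% DMSO | Times: 6 h compound exposure at 37 °C after overnight seeding | Signal: Luciferase luminescence | Read-out: % activation vs tunicamycin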
697 NFkB inh: inhibitors of PMA/ionomycin-induced NF-kB reporter, 697 cells, primary screen, B-cell NF-kB inhibitor project, cell-based, luminescence, uHTS | 697 B-cell NF-kB luciferase reporter, 16 h | inhibition, % at 4 µM | 330,000 tested, 0.33% active | AID 435022, 2010; in the data active means inhibition above about 35%
CHOP inh: inhibitors of CHOP promoter induction, primary screen, cell-based, unfolded protein response, luciferase reporter; CHO-K1 CHOP-promoter luciferase, tunicamycin-induced, 15-18 h; AID 2732, 2010; 220,000 tested, 3.8% active; inhibition, % at 10 µM;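 active means compounds that reduced the stress-induced luciferase reporter signal by more than about 70% of percent inhibition, limit read from the data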;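 further: 0% = tunicamycin plus vehicle and 100% = wells without tunicamycin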
XBP1 UPR activ: activators of adaptive XBP1 UPR arm, primary screen, cell-based, CHO-XBP1 luciferase reporter, luminescence, uHTS | IRE1-XBP1 UPR activation; percent of tunicamycin response, DMSO as zero | activation, % at 20 µM | 330,000 tested, 0.33% active | AID 463104, 2010;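 active means versus positive control, 20 µM dose yields 30% or more activation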;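 further: 100% = tunicamycin at 10 µg/mL and 0% = DMSO only wells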
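Material – CHO cell line with stable XBP1 luciferase reporter · Buffer or medium – F12 plus 10% FBS · Compound – single point, 20 µM final compound, 1% DMSO · Schedule – 16-18 h cell attachment at 37 °C, then 6 h compound exposure · Signal – Steady-Glo luminescence read · Benchmarks – high control tunicamycin 10 µg/mL final, low control DMSO vehicle only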
Gli-Sufu confirm: Gli-SUFU pathway antagonists, confirmation, single concentration, luciferase luminescence, Sufu-KO-LIGHT cells; Gli luciferase reporter; inhibition, % at 5 µM; 2,500 tested, 40% active; shares compounds with Gli-Sufu block;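 active means mean inhibition at 5 µM reaching about 45%, limit read from the data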;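 further: plate controls were DMSO-treated cells for no effect and wells lacking cells for full effect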
Gli cytotox: cytotoxicity in Sufu-KO-LIGHT cells, confirmation, cytotoxicity control for Gli-SUFU antagonist project, cell-based, ATP luminescence, single concentration | shares compounds with Gli-Sufu block | cytotoxicity, % at 5 µM | 2,500 tested, 32% active;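 active means mean cytotoxicity at 5 µM above about 25%, limit read from the data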;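 further: cells exposed to compound overnight for roughly 16 to 18 hours; plate controls were DMSO wells with cells for no effect and medium without cells for full effect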
Wnt3a counter: Wnt3a reporter signal inhibition, confirmation, counter-screen for Gli-SUFU antagonist project, Wnt-LIGHT cells, luminescence, single concentration; inhibition, % at 6.25 µM; Wnt3a-driven luciferase reporter; 2,500 tested, 20% active; shares compounds with Gli-Sufu block;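 active means mean inhibition above about 25%, limit read from the data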
Active calls of the source: *.

What do the screens show for `Cc1cc2c3c([nH]c2cc1S(=O)(=O)N1CCC2(CC1)OCCO2)CC(C)(C)CC3=O`?
Jurkat NFkB inh: 0; Gli-Sufu block: -1; CHOP UPR activ: -2; 697 NFkB inh: -16; XBP1 UPR activ: -2

How did O=C(Nc1cccc(-c2nc3cccnc3s2)c1)c1cccnc1Cl do in these assays?
Jurkat NFkB inh: -7; Gli-Sufu block: -6; CHOP UPR activ: 1; 697 NFkB inh: -31; CHOP inh: 20; XBP1 UPR activ: 3

What do the screens show for `COc1ccc(C)cc1N(CC(=O)NCCSCc1ccco1)S(=O)(=O)c1ccc(C)cc1`?
Jurkat NFkB inh: -3; Gli-Sufu block: -5; CHOP UPR activ: 1; 697 NFkB inh: -12; XBP1 UPR activ: -4

How did c1ccc(Nc2cccc3ccccc23)cc1 do in these assays?
Jurkat NFkB inh: -9; Gli-Sufu block: 2; CHOP UPR activ: 2; 697 NFkB inh: -12; XBP1 UPR activ: 3

Results for Cn1c(=O)c2c(nc(NCc3ccco3)n2Cc2ccc(Cl)cc2Cl)n(C)c1=O ?
Jurkat NFkB inh: 6; Gli-Sufu block: 67*; CHOP UPR activ: -1; 697 NFkB inh: -19; CHOP inh: 31; XBP1 UPR activ: 2; Gli-Sufu confirm: 67*; Gli cytotox: 29*; Wnt3a counter: 20

What do the screens show for `COc1cccc(/C=N/NC(=O)C(=O)N/N=C/c2cccc(OC)c2OC)c1OC`?
Jurkat NFkB inh: -12; Gli-Sufu block: 4; CHOP UPR activ: 1; 697 NFkB inh: -8; CHOP inh: -14; XBP1 UPR activ: 1

Results for Cc1cc(C)c(S(=O)(=O)NCCc2ccncc2)c(C)c1 ?
Jurkat NFkB inh: -18; CHOP UPR activ: 0; 697 NFkB inh: 9; XBP1 UPR activ: 0

What do the screens show for `O=C([O-])c1cc(-c2ccccc2)cc(-c2ccccc2)[n+]1CCc1ccc(Cl)cc1`?
Gli-Sufu block: 78*; Gli-Sufu confirm: 67*; Gli cytotox: 36*; Wnt3a counter: -23

How did CC(C)CN(C(=O)c1ccc(-n2cncn2)c([N+](=O)[O-])c1)C1CCS(=O)(=O)C1 (stereo not drawn) do in these assays?
Jurkat NFkB inh: -10; Gli-Sufu block: -3; CHOP UPR activ: -2; 697 NFkB inh: 9; XBP1 UPR activ: 2

Results for CC(=O)C1=NN(c2ccccc2)C(c2ccc3c(c2)OCO3)N1c1ccccc1 (stereo not drawn) ?
Jurkat NFkB inh: -19; Gli-Sufu block: 14; CHOP UPR activ: -2; 697 NFkB inh: 0; CHOP inh: 14; XBP1 UPR activ: -1

How did Cc1coc2cc3oc(=O)c(CC(=O)N[C@@H](CC(C)C)C(=O)O)c(C)c3cc12 do in these assays?
Jurkat NFkB inh: -11; Gli-Sufu block: 14; CHOP UPR activ: 0; 697 NFkB inh: -4; XBP1 UPR activ: 5

How did CCCCN1C2=NCCCN2c2cc(C)c(C)cc21 do in these assays?
Jurkat NFkB inh: 9; Gli-Sufu block: 64*; CHOP UPR activ: -1; 697 NFkB inh: -79; CHOP inh: 59; XBP1 UPR activ: 2; Gli-Sufu confirm: 67*; Gli cytotox: 39*; Wnt3a counter: 29*

Results for COc1ccc(N2CCN(C(=O)NCc3ccc(OC)c(Cl)c3)CC2)cc1 ?
Jurkat NFkB inh: 6; Gli-Sufu block: 56*; CHOP UPR activ: 0; 697 NFkB inh: 7; CHOP inh: 7; XBP1 UPR activ: -3; Gli-Sufu confirm: 25; Gli cytotox: 9; Wnt3a counter: -8

What do the screens show for `Cc1c(NS(=O)(=O)c2ccc(NC(=O)CCC(=O)O)cc2)c(=O)n(-c2ccccc2)n1C`?
Jurkat NFkB inh: -21; Gli-Sufu block: 63*; CHOP UPR activ: 2; 697 NFkB inh: 8; XBP1 UPR activ: -4; Gli-Sufu confirm: 5; Gli cytotox: 14; Wnt3a counter: -33

Results for Nc1nc2n(n1)C(c1ccco1)CC(c1ccc(Cl)cc1Cl)N2 (stereo not drawn) ?
Jurkat NFkB inh: -4; Gli-Sufu block: 50; CHOP UPR activ: 0; 697 NFkB inh: 5; CHOP inh: 12; XBP1 UPR activ: -1; Gli-Sufu confirm: 8; Gli cytotox: 11; Wnt3a counter: 6

Results for CN(C)c1ccncc1C(=O)Nc1ccc(F)cc1F ?
Jurkat NFkB inh: 4; Gli-Sufu block: 59*; CHOP UPR activ: -1; 697 NFkB inh: -11; CHOP inh: 10; XBP1 UPR activ: -3; Gli-Sufu confirm: 19; Gli cytotox: -3; Wnt3a counter: 4

Results for CN1CCCN(Cc2ccccc2C(F)(F)F)CC1 ?
Jurkat NFkB inh: -17; Gli-Sufu block: 94*; CHOP UPR activ: -2; 697 NFkB inh: -1; CHOP inh: -36; XBP1 UPR activ: 2; Gli-Sufu confirm: 23; Gli cytotox: 24; Wnt3a counter: -19

How did COc1ccc2c(c1)nc(SCC(=O)C(C)(C)C)n2C do in these assays?
Jurkat NFkB inh: -3; Gli-Sufu block: 64*; CHOP UPR activ: 0; 697 NFkB inh: 3; CHOP inh: 41; XBP1 UPR activ: 2; Gli-Sufu confirm: 24; Gli cytotox: 6; Wnt3a counter: -5

Results for COc1ccccc1CNC(=O)COC(=O)CSc1ccc(F)cc1 ?
Jurkat NFkB inh: 2; Gli-Sufu block: -5; CHOP UPR activ: 1; 697 NFkB inh: -5; XBP1 UPR activ: 0

Results for COc1ccccc1C1NC=C([N+](=O)[O-])C=C1[N+](=O)[O-] (stereo not drawn) ?
Jurkat NFkB inh: 6; Gli-Sufu block: -6; CHOP UPR activ: 0; 697 NFkB inh: 2; CHOP inh: -30; XBP1 UPR activ: -4
